This passage reports Relative potency results from ChEMBL document CHEMBL1125421, “Cholesterol lowering bile acid binding agents: novel lipophilic polyamines” (1992).

Holding throughout (assay type): functional
The subject of assay [1] is Coturnix coturnix. Nature of the assay: Effect on serum VLDL+LDL cholesterol (relative to cholestipol hydrochloride) at a dose of 50 mg/kg BW per day. In short, it runs like this:
(§1)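 Cholesterol-fed Japanese quail given compound mixed in diet for 2 weeks; controls diet alone (n = 17-20), positive controls colestipol hydrochloride 1000 mg/kg per day (n = 8-10), treated groups 10 birds. Jugular bleed; VLDL+LDL precipitated from serum with PEG-8000 in 0.2 M glycine pH 9, centrifuged 2000g 45 min 4 °C. Log-transformed cholesterol gives T/C; relative potency from doses giving T/C=0.5 using common slope -0.79.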

In assay [2] the test system is Coturnix coturnix. Nature of the assay: Effect on serum VLDL+LDL cholesterol (relative to cholestipol hydrochloride) at a doses of 100, 150, 300 mg/kg BW per day. Put shortly: as §1
Assay [3] deals with Coturnix coturnix. Nature of the assay: Effect on serum VLDL+LDL cholesterol (relative to cholestipol hydrochloride) at a dose of 150 mg/kg BW per day. Put shortly:
as §1

In assay [4] the test system is Coturnix coturnix. Nature of the assay: Effect on serum VLDL+LDL cholesterol (relative to cholestipol hydrochloride) at a dose of 100 mg/kg BW per day. Put shortly:
as §1

The test system of assay [5] is Coturnix coturnix. Nature of the assay: Effect on serum VLDL+LDL cholesterol (relative to cholestipol hydrochloride) at a doses of 50, 150 mg/kg BW per day. Put shortly:
as §1

The subject of assay [6] is Coturnix coturnix. Nature of the assay: Effect on serum VLDL+LDL cholesterol (relative to cholestipol hydrochloride) at a doses of 25,50 mg/kg BW per day. Put shortly:
as §1

Assay [7] concerns Coturnix coturnix. The assay can be described thus: Effect on serum VLDL+LDL cholesterol (relative to cholestipol hydrochloride) at a doses of 10, 25, 50, 100, 150 mg/kg BW per day. Put shortly:
as §1

Assay [8] concerns Coturnix coturnix. Nature of the assay: Effect on serum VLDL+LDL cholesterol (relative to cholestipol hydrochloride) at a dose 100 of mg/kg BW per day. Put shortly:
as §1

Assay [9] deals with Coturnix coturnix. The assay can be described thus: Effect on serum VLDL+LDL cholesterol (relative to cholestipol hydrochloride) at a doses of 25,50, 100 mg/kg BW per day. In short, it runs like this: as §1
Assay [10] concerns Coturnix coturnix. Nature of the assay: Effect on serum VLDL+LDL cholesterol (relative to cholestipol hydrochloride) at a dose of 100, 300 mg/kg BW per day. In short, it runs like this: as §1
Assay [11] has as its system Coturnix coturnix. The assay can be described thus: Effect on serum VLDL+LDL cholesterol (relative to cholestipol hydrochloride) at a doses of 25, 50, 100 mg/kg BW per day. Put shortly: as §1

On to `C1CCCCCC(NCCN(CCNC2CCCCCCCCCCC2)CCNC2CCCCC2)CCCCC1`, for which the Relative potency with Coturnix coturnix [1] is on record as 21.
As for `NCCN(CCN)CCNC1CCCCCCCCCCCCCC1`, the Relative potency in the assay with Coturnix coturnix [2] is reported as 7.
`Cl.Cl.Cl.NCCN(CCNC1CCCCCCCCCCC1)CCNC1CCCCCCCCCCC1` gave a Relative potency with Coturnix coturnix [1] of 13.
Compound `N#CCCNCCN(CCNCCC#N)CCNC1CCCCCCCCCCC1` displayed a Relative potency in the assay with Coturnix coturnix [3] of 2.
In turn, `NCCNC(=O)CCNCCN(CCNCCC(=O)NCCN)CCNC1CCCCCCCCCCC1` had a Relative potency with Coturnix coturnix [4] of 5.
Take `COC(=O)CCNCCN(CCNCCC(=O)OC)CCNC1CCCCCCCCCCC1`: the Relative potency in the assay on Coturnix coturnix [5] turned out to be 7.
In the assay with Coturnix coturnix [6], `c1ccc(CNCCN(CCNC2CCCCCCCCCCC2)CCNC2CCCCCCCCCCC2)cc1` registered a Relative potency of 18.
`O=C(NCCN(CCNC1CCCCCCCCCCC1)CCNC1CCCCCCCCCCC1)c1ccccc1`: the Relative potency with Coturnix coturnix [1] came out at 11.
Compound `CCN(CC)CCN(CCN(CC)CC)CCN(CC)C1CCCCCCCCCCC1.Cl.Cl.Cl` showed a Relative potency with Coturnix coturnix [4] of 8.
As to `Cl.Cl.Cl.c1ccc(CNCCN(CCNC2CCCCCCCCCCC2)CCNC2CCCCCCCCCCC2)cc1`, in the assay with Coturnix coturnix [1], the Relative potency is 29.
In the case of `NCCN(CCNC1CCCCCCCCCCC1)CCNC1CCCCCCCCCCC1`, the Relative potency with Coturnix coturnix [7] is on record as 13.
The compound `NCCN(CCN)CCNC1CCCCCCCCCCCCCCC1` yielded a Relative potency in the assay on Coturnix coturnix [1] of 10.
`CCCCCCCCCCCCCCCCNCCN(CCN)CCN` had a Relative potency in the assay with Coturnix coturnix [8] of 6.
In the assay on Coturnix coturnix [6], `C1CCCCCC(NCCN(CCNC2CCCCCCCCCCC2)CCNC2CCC3(CC2)OCCO3)CCCCC1` displayed a Relative potency of 19.
For `C1CCC(NCCN(CCNC2CCCCC2)CCNC2CCCCC2)CC1`, the Relative potency with Coturnix coturnix [3] amounted to 3.
Take `Cl.Cl.Cl.Cl.NCCN(CCNC1CCCCCCCCCCC1)CCNC1CCCCCCCCCCC1`: in the assay on Coturnix coturnix [1], the Relative potency came to 12.
Take `NCCN(CCN)CCNCc1ccc(-c2ccccc2)cc1`: the Relative potency in the assay on Coturnix coturnix [4] is 2.
In the assay on Coturnix coturnix [1], `c1ccc(CNCCN(CCNC2C3CC4CC(C3)CC2C4)CCNC2C3CC4CC(C3)CC2C4)cc1` (centres undefined) gave a Relative potency of 13.
Consider `NCCCOCCN(CCOCCCN)CCOC1CCCCCCCCCCC1`, for which the Relative potency in the assay with Coturnix coturnix [3] amounted to 2.
`CN(CCN(CC[N+](C)(C)C)CC[N+](C)(C)C)C1CCCCCCCCCCC1.[I-].[I-]` showed a Relative potency in the assay with Coturnix coturnix [3] of 2.
`C1CCCCCC(NCCN(CCNC2CCCCCCCCCCC2)CCNC2CCCCCCCCCCC2)CCCCC1` returned a Relative potency in the assay on Coturnix coturnix [9] of 6.
`CN(CCN(CCN(C)C1CCCCC1)CCN(C)C1CCCCC1)C1CCCCC1` had a Relative potency in the assay on Coturnix coturnix [3] of 5.
In turn, `CN(C)CCN(CCN(C)C1CCCCCCCCCCC1)CCN(C)C1CCCCCCCCCCC1` gave a Relative potency in the assay on Coturnix coturnix [1] of 24.
For the compound `NCCN(CCNC1CCCCCCCCCCCCCC1)CCNC1CCCCCCCCCCCCCC1`, the Relative potency in the assay with Coturnix coturnix [3] was 7.
`COC(=O)CCN(CCN(CCN(CCC(=O)OC)C1CCCCCCCCCCC1)CCN(CCC(=O)OC)C1CCCCCCCCCCC1)C1CCCCCCCCCCC1`: the Relative potency in the assay with Coturnix coturnix [1] was found to be 4.
`NCCN(CCN)CCNC1CCCCCCCCCCC1` came in with a Relative potency in the assay on Coturnix coturnix [10] of 5.
Turning to `NCCN(CCNC(=O)c1ccccc1)CCNC(=O)c1ccccc1`, in the assay with Coturnix coturnix [11], the Relative potency is 5.
Turning to `N#CCCNCCN(CCNC1CCCCCCCCCCC1)CCNC1CCCCCCCCCCC1`, the Relative potency with Coturnix coturnix [1] was determined as 21.
`NCCCNCCN(CCNCCCN)CCNC1CCCCCCCCCCC1` had a Relative potency in the assay with Coturnix coturnix [3] of 4.
